Assay results: PMC3224645 (Purinergic Signalling, 2011)

What was measured:
[1] = tested on: LNCaP cells; assay: LNCaP proliferation with IPA in the presence of A3R antagonist MRS1523; type: cell-based, human
[2] = biological target: T1, hA3R (Homo sapiens, UniProt P0DMS8); conditions: cited from earlier work
T1 sequence (P0DMS8 1-318): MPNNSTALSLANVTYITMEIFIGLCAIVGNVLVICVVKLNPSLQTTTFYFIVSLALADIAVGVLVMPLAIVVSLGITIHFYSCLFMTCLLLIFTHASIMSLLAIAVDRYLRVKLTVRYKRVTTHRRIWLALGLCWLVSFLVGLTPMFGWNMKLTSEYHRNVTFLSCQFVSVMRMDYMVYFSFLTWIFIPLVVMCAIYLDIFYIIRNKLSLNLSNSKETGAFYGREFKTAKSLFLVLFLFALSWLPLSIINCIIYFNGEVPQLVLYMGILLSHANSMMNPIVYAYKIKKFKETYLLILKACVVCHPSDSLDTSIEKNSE

[3] = tested on: breast cancer cell lines lacking A3R mRNA; conditions: concentrations between 10 and 100 μM (500 μM for adenosine); cited from earlier work
[4] = in the first 4 h, mostly in metabolized form; cited from earlier work
[5] = biological target: T2, rat A3R (Rattus norvegicus, UniProt P28647); assay: Radioligand binding, [125I]-AB-MECA displacement on RBL-2H3 cell membranes
T2 sequence (P28647 1-320): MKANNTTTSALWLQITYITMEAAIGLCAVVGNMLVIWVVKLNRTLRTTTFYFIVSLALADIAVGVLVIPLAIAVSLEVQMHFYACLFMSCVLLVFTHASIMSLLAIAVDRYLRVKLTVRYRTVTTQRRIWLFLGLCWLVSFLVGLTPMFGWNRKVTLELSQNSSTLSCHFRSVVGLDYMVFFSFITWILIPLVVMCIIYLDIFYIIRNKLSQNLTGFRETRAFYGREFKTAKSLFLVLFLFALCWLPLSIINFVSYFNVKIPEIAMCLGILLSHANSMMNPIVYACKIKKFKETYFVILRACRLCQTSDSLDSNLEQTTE

[6] = tested on: N1S1 (rat hepatocellular carcinoma) cells; assay: [3H]-thymidine incorporation proliferation assay, N1S1; type: cell-based
Summary of the method: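 N1S1 rat hepatoma cells, not serum-starved, were assayed in growth medium (RPMI 1640, 10% FBS, 2 mM L-glutamine, penicillin/streptomycin) at 1.5 × 10^4 cells/ml. […] Assays ran 24 h, or 48 h for experiments with EHNA (10 μM). [3H]-thymidine (1 μCi) was pulsed for the last 18 h, then cells were harvested and scintillation-counted.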

[7] = biological target: T1, hA3R; assay: cAMP accumulation assay; type: cell-based
[8] = tested on: LNCaP (human prostate carcinoma) cells; assay: [3H]-thymidine incorporation proliferation assay, LNCaP; type: cell-based; conditions: for effect on LNCaP proliferation: 24 h
Summary of the method: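 LNCaP cells were kept in RPMI 1640 with 10% FBS, then serum-starved for 18 h and assayed as monolayers in RPMI with 1% FBS at 1.5 × 10^4 cells/ml. […] Assays ran 24 h, or 48 h for experiments with EHNA (10 μM). [3H]-thymidine (1 μCi) was added for the last 18 h, then cells were harvested and counted. Three experiments in triplicate.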

[9] = phase I clinical studies; cited from earlier work
[10] = tested on: MOLT-4; conditions: 30 μM, in the presence of MRS1523 (10 μM) or MRS1220 (5 μM); cited from earlier work
[11] = tested on: HL-60; conditions: 30 μM, in the presence of MRS1523 (10 μM) or MRS1220 (5 μM); cited from earlier work

CCCOC(=O)c1c(-c2ccccc2)nc(CC)c(C(=O)SCC)c1CCC [MRS1523]
blockade of the antiproliferative effect of IPA on LNCaP ([1]; IPA 1 μM, MRS1523 0.01–1 μM): small, although still significant at higher concentrations | blockade of the antiproliferative effect of IPA on LNCaP ([1]; IPA 10 μM, MRS1523 0.01–1 μM): no effect | blockade of the antiproliferative effect of IPA on LNCaP ([1]; MRS1523 0.1 and 1 μM, IPA 0.01 and 0.1 μM): prevented the antiproliferative effect | affinity for the hA3R compared to IPA [2]: approximately sixfold higher

Nc1nc(Cl)nc2c1ncn2[C@@H]1O[C@H](CO)[C@@H](O)[C@H]1O [2-chloro-adenosine]
antiproliferative effect on breast cancer cell lines lacking A3R mRNA [3]: had antiproliferative effects

CC(C)=CCNc1ncnc2c1ncn2[C@@H]1O[C@H](CO)[C@@H](O)[C@H]1O [1b, N^6-(2-isopentenyl)-adenosine]
fraction excreted in urine [4]: more than 50% | Ki [5]: 4.69 ± 0.2 µM

Nc1ncnc2c1ncn2[C@@H]1O[C@H](CO)C[C@H]1O [3′-deoxyadenosine]
antiproliferative effect on breast cancer cell lines lacking A3R mRNA [3]: had antiproliferative effects

Nc1ncnc2c1ncn2[C@@H]1O[C@H](CO)[C@@H](O)[C@H]1O [1a, Adenosine]
effect on N1S1 proliferation ([6]; 25 μM): only a modest effect | effect on N1S1 proliferation in the presence of EHNA ([6]; adenosine 25 μM + EHNA 10 μM): almost full growth inhibition | antiproliferative effect on breast cancer cell lines lacking A3R mRNA [3]: had antiproliferative effects | effect of ADA on the agonist's inhibition of cAMP production ([7]; agonist 10 μM + ADA 0.8 IU/ml): abolished the effect | inhibition of forskolin-stimulated cAMP production ([7]; agonist at 10 μM): inhibited cAMP production to a similar extent | effect on LNCaP proliferation ([8]; 25 μM): no effect | effect of EHNA on the adenosine effect in LNCaP ([8]; adenosine 25 μM + EHNA 10 μM, data not shown): did not increase the adenosine effect

CCCCCC[C@@H]([C@@H](C)O)n1cnc2c(N)ncnc21 (racemic) [EHNA]
basal growth inhibition of N1S1 cells ([6]; EHNA 10 μM alone, without adenosine): 22%

CNC(=O)[C@H]1O[C@@H](n2cnc3c(NCc4cccc(I)c4)ncnc32)[C@H](O)[C@@H]1O [IB-MECA]
tolerability [9]: tolerated very well | antiproliferative effect on breast cancer cell lines lacking A3R mRNA [3]: had antiproliferative effects

CNC(=O)[C@H]1O[C@@H](n2cnc3c(NCc4cccc(I)c4)nc(Cl)nc32)[C@H](O)[C@@H]1O [Cl-IB-MECA, 2-chloro-N ^6-(3-iodobenzyl)adenosine-5′-N-methylcarboxamide]
effect on N1S1 proliferation ([6]; 0.01–10 μM, 24 h): inhibited proliferation | antiproliferative effect on breast cancer cell lines lacking A3R mRNA [3]: had antiproliferative effects | growth of MOLT-4 [10]: inhibited growth | growth of HL-60 [11]: inhibited growth | effect on LNCaP proliferation ([8]; 0.01–10 μM): inhibited proliferation

COc1ccccc1NC(=O)Nc1nc(-c2cccnc2)nc2ccccc12 [VUF5574]
inhibition by the antagonist of cAMP modulation by adenosine, IPA and Cl-IB-MECA ([7]; agonists 10 μM, VUF5574 1 μM or 10 μM): largely and significantly inhibited
